In publication PMC7299768 (Journal of controlled release : official journal of the …, 2020):

Legend:
[1] = Pharmacokinetics and tissue bio-distribution after single oral administration; type: in vivo, C57BL/6J mice; details: for Level in most of the blood samples: after oral free-6-S or 6-S-NL 5 mg/kg
Summary of the method: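 Single oral gavage of 5 mg/kg to fasted (4 h) female C57BL/6J mice, as free test compound in 0.5% CMC-Na/PBS or as lipid nanoparticles in PBS. Sparse sampling, 3 mice/time point: blood (K₂EDTA) 5 min–8 h; stomach, small intestine, colon, liver and kidney 15 min–8 h. Acetonitrile precipitation, LC-MS/MS (MRM) of parent and metabolites. Cmax and Tmax observed; T1/2 = ln2/k.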

Drug loading efficiency = type: physicochemical; details: (encapsulated drug/total drug) x100%; natural lipid NPs
Summary of the method: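 Loading into natural-lipid nanoparticles measured by dialysis in 10 K MWCO mini devices pre-equilibrated with release medium (3% MeOH, 0.1% Polysorbate 80 in PBS, pH 7.4). Entrapped drug is apical minus basal concentration; free drug is basal concentration. Quantified by HPLC-UV (C18 column, 282 nm). Efficiency = encapsulated/total drug ×100%, from three batches.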

inflamed Raw 264.7 cells = test: In vitro anti-inflammation assay; type: cell-based; details: 1.0 μg/mL; for IL-1β gene expression / IL-6 gene expression / IL-10 gene expression / TNF-α gene expression: LPS-inflamed Raw 264.7 cells, RT-PCR; for Anti-inflammatory activities compared with 6-shogaol: inflamed Raw 264.7 cells
wounded Caco-2 BBE cells = test: In vitro wound-healing assay; type: cell-based; details: 0.6 mL of 1.0 μg/mL solution; ECIS
Summary of the method: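 Caco-2 BBE cells were grown on ECIS 8W1E electrode plates in humidified 5% CO₂. At confluence, medium with or without test compound (1.0 μg/mL) or control formulation was added. Monolayers were wounded by a 30 s pulse (40 kHz, 4.5 V), and recovery was followed as impedance, with resistance measured at 500 Hz and 1 V.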

[2] = cited from earlier work
[3] = oral 5 mg/kg, compared to the 6-S-NL group

Compound | Level in most of the blood samples [1] | Drug loading efficiency (Drug loading efficiency) | IL-1β gene expression (inflamed Raw 264.7 cells) | IL-6 gene expression (inflamed Raw 264.7 cells) | IL-10 gene expression (inflamed Raw 264.7 cells) | TNF-α gene expression (inflamed Raw 264.7 cells) | Anti-inflammatory activities compared with 6-shogaol (inflamed Raw 264.7 cells) | Healing of wounded Caco-2 epithelial monolayers compared with 6-shogaol (wounded Caco-2 BBE cells) | Tmax of 6-shogaol in the colon ([1]; oral 5 mg/kg) | M13 concentrations in the small intestine, comparison ([1]; oral 5 mg/kg, compared to 6-S-NL) | AUC values of M2 and M13 in liver and kidney tissues, comparison [1, 3] | Exposure (AUC) of 6-shogaol in stomach and small intestine tissues, comparison [1, 3] | Effective 6-shogaol concentration in vitro [2]
CCCCCC(CC(=O)CCc1ccc(O)c(OC)c1)SC[C@H](N)C(=O)O (stereo partly shown) [M2] | below the LLOQ | 91.3 ± 3.1% | down-regulate | down-regulate | up-regulate | down-regulate | higher | healed significantly faster |  |  |  |  | 
CCCCCC(CC(=O)CCc1ccc(O)c(OC)c1)SC[C@H](NC(=O)CC[C@H](N)C(=O)O)C(=O)NCC(=O)O (stereo partly shown) [M13] | below the LLOQ | 83.3 ± 1.9% | down-regulate | down-regulate | up-regulate | down-regulate | higher | healed significantly faster |  |  |  |  | 
CCCCC/C=C/C(=O)CCc1ccc(O)c(OC)c1 [6-shogaol] |  | 89.1 ± 2.6% |  |  |  |  |  |  | 1.5 h | higher | higher | significantly higher | about 1 μg/mL
